In series [1] the target is T1, Muscarinic acetylcholine receptor M4 (Homo sapiens, UniProt P08173).
T1 sequence (P08173 whole entry): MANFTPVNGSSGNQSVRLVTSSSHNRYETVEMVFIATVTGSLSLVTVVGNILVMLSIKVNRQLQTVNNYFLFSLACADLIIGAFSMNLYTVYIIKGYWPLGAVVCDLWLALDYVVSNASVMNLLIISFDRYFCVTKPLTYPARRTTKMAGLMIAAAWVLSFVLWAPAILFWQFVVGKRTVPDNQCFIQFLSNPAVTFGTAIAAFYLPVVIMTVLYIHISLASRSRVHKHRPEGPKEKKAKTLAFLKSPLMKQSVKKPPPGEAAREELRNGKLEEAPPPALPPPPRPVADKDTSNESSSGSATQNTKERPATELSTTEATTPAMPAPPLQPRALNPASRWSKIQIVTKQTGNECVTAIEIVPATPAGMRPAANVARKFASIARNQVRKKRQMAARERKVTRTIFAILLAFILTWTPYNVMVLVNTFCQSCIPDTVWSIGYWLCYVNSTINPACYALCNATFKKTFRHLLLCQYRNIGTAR
Description: Positive allosteric modulation of human M4 receptor expressed in CHO cells co-expressing Gqi5 assessed as increase in acetylcholine-induced calcium mobilization. (In general: Calcium assays in cells follow changes in intracellular calcium, usually with a dye or a luminescent sensor.)

For series [2], the system named is Rattus norvegicus. As to the kind of experiment: Reversal of amphetamine-induced hyperlocomotion in Sprague-Dawley rat at 10 mg/kg, po pretreated 30 mins post habituation in the chamber followed by amphetamine injection after 30 mins measured after 60 mins. Type of series: functional. The method in brief: (§1)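 Male Sprague-Dawley rats, n = 6–24 per dose group, were habituated in the chamber for 30 min. The compound or vehicle (10% tween-80 in water, v/v) was then given orally. Amphetamine 0.75 mg/kg was injected subcutaneously 30 min later. Total ambulations over t = 60–120 min gave % reversal of AHL, reported as mean ± SEM.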

Series [3] concerns the target T2, Cytochrome P450 2C9 (Homo sapiens, UniProt P11712). As to the kind of experiment: Inhibition of CYP2C9 (unknown origin). Type of series: ADME.
In series [4] the test system is Rattus norvegicus. Description: Reversal of amphetamine-induced hyperlocomotion in Sprague-Dawley rat at 3 mg/kg, po pretreated 30 mins post habituation in the chamber followed by amphetamine injection after 30 mins measured after 60 mins. It counts as functional. The method in brief:
as §1

The target in series [5] is T3, Muscarinic acetylcholine receptor M4 (Rattus norvegicus) (UniProt P08485).
T3 sequence (whole entry): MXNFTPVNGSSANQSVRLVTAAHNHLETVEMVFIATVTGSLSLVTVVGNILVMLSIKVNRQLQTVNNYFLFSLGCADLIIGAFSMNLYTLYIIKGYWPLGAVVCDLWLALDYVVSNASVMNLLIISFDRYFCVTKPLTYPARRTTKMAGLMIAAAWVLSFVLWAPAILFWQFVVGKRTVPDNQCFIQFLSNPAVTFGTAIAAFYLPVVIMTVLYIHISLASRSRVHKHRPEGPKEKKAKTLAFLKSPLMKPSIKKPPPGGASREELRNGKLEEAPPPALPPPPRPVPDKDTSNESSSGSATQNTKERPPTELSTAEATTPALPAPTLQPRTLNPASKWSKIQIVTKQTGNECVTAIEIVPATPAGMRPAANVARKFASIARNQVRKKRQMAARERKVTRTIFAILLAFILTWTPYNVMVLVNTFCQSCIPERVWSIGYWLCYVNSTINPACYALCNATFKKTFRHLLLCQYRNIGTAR
As to the kind of experiment: Activity at rat M4 receptor assessed as acetylcholine-induced calcium mobilization. It counts as functional. The method in brief:
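Ca2+ mobilization read-out. Acetylcholine concentration-response curves were run in the presence of the PAM to measure the fold-shift. An operational model was fitted to derive the PAM's affinity (KB) and cooperativity (αβ).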

The target in series [6] is T4, Muscarinic acetylcholine receptor M4 (Homo sapiens) (UniProt P08173).
T4 sequence (whole entry): T1 sequence (P08173 whole entry)
Description: Activity at human M4 receptor assessed as acetylcholine-induced calcium mobilization. It counts as functional.

Series [7] deals with Rattus norvegicus. Description: Reversal of amphetamine-induced hyperlocomotion in Sprague-Dawley rat at 0.03 mg/kg, po pretreated 30 mins post habituation in the chamber followed by amphetamine injection after 30 mins measured after 60 mins. Type of series: functional. In short, it runs like this: as §1
Series [8] concerns Rattus norvegicus. Description: Reversal of amphetamine-induced hyperlocomotion in Sprague-Dawley rat at 0.1 mg/kg, po pretreated 30 mins post habituation in the chamber followed by amphetamine injection after 30 mins measured after 60 mins. Type of series: functional. The method in brief:
as §1

Another series concerns the target T5, Cytochrome P450 1A2 (Homo sapiens, UniProt P05177).
T5 sequence (P05177 whole entry): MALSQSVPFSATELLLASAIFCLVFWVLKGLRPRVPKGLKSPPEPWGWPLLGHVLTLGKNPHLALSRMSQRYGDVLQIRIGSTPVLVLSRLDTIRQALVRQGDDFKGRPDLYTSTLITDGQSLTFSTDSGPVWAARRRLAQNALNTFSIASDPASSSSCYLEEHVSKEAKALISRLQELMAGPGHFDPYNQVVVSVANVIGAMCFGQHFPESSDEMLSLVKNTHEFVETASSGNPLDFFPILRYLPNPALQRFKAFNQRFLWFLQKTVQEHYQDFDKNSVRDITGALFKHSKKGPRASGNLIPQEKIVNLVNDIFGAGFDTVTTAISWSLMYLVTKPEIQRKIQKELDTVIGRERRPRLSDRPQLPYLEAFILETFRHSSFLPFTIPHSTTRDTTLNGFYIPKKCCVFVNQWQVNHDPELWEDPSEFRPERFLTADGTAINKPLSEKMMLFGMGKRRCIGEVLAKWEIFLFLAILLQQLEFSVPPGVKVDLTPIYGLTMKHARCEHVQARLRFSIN
Description: Time-dependent inhibition of CYP1A2 (unknown origin). Type of series: ADME.

The target in another series is Cytochrome P450 2D6 (Homo sapiens, UniProt P10635). As to the kind of experiment: Time-dependent inhibition of CYP2D6 (unknown origin). Type of series: ADME.
For series [9], the target named is T2, Cytochrome P450 2C9. Description: Time-dependent inhibition of CYP2C9 (unknown origin). Type of series: ADME.
Another series relates to Canis familiaris. As to the kind of experiment: Oral bioavailability in Mongrel dog at 2 to 3 mg/kg. The conditions noted are these: in vivo. Type of series: ADME, organism-based, Canis lupus familiaris. The method in brief:
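IV and PO pharmacokinetics in female mongrel dogs, n = 1–2. The oral dose was a 2–3 mg/kg solution. Vss and oral bioavailability were determined.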

The nature of series [10]: Aqueous solubility of the compound at pH 7.4. It counts as physicochemical. The conditions noted are these: buffer.

Data on one compound can be found in ChEMBL document CHEMBL4033702, “Challenges in the development of an M4 PAM preclinical candidate: The discovery, SAR, and in vivo characterization of a series of 3-aminoazetidine-derived amides” (Bioorg Med Chem Lett, 2017).

pEC50, pIC50: −log10 of the molar value. In brackets after ≈: the same amount, converted by molar mass.

T2 sequence (P11712 whole entry): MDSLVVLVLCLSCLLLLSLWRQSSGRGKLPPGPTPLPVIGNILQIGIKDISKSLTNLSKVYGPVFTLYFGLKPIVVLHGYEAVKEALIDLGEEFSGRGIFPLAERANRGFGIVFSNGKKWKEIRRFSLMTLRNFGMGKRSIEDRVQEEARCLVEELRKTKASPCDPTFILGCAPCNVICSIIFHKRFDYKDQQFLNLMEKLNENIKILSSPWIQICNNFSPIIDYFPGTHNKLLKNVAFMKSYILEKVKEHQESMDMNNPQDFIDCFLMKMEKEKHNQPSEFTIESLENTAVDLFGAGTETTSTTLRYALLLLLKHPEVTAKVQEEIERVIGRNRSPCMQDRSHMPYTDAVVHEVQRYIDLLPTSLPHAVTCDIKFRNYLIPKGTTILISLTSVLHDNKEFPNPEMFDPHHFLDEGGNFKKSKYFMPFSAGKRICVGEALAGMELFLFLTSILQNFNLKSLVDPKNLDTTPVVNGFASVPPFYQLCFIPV
Cytochrome P450 2D6, sequence (P10635 whole entry): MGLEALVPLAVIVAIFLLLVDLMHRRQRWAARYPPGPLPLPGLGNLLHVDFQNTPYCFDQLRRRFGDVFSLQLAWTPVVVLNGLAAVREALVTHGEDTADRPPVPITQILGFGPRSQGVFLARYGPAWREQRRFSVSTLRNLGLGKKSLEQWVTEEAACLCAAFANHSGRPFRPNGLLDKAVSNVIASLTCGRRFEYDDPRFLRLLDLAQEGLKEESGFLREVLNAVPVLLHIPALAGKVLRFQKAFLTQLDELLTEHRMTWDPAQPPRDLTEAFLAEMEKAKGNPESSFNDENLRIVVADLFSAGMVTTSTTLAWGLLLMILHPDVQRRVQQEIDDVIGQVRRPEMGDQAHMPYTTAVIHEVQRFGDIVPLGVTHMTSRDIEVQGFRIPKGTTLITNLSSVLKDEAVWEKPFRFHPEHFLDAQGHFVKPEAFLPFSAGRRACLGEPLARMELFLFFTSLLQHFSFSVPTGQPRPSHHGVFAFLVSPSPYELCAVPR

As usually defined, the pEC50 is the EC50 on a negative log10 scale, so that one unit is a factor of ten. As usually defined, the pIC50 is −log10 of the IC50, conventionally taken in molar units. One may read the solubility as the dissolved amount per volume that the medium holds. Read a low solubility as little dissolved substance. Consider `Cc1nnc2sc(C(=O)NC3CN(c4cccc(F)c4F)C3)c(N)c2c1C`, for which the negative logarithm of the EC50 (pEC50) in series [1] is 7.72. Besides, the Activity amounted to 64% in the series with Rattus norvegicus [2], 74% in the series on Rattus norvegicus [4], 18% with Rattus norvegicus [7] and 24% with Rattus norvegicus [8]. The compound also had a negative-log IC50 (pIC50) on Cytochrome P450 2C9 [3] of 5.42. Moreover, the Kb in series [5] came out at 120 nM; in series [6], 2000 nM. Also, the TDI result at Cytochrome P450 1A2, at Cytochrome P450 2D6 and on Cytochrome P450 2C9 [9] was “Not Active” throughout. In addition, the F in the series with Canis familiaris is on record as 20%. In addition, the solubility in [10] turned out to be 1.8 µM (≈ 0.701 µg/mL).
